{"source": "paper PMC5079820", "about": "(Bioorganic & medicinal chemistry, 2016)", "key": {"ABL1": {"molecular_target": "ABL1 (Homo sapiens, UniProt P00519)", "sequence (P00519 whole entry)": "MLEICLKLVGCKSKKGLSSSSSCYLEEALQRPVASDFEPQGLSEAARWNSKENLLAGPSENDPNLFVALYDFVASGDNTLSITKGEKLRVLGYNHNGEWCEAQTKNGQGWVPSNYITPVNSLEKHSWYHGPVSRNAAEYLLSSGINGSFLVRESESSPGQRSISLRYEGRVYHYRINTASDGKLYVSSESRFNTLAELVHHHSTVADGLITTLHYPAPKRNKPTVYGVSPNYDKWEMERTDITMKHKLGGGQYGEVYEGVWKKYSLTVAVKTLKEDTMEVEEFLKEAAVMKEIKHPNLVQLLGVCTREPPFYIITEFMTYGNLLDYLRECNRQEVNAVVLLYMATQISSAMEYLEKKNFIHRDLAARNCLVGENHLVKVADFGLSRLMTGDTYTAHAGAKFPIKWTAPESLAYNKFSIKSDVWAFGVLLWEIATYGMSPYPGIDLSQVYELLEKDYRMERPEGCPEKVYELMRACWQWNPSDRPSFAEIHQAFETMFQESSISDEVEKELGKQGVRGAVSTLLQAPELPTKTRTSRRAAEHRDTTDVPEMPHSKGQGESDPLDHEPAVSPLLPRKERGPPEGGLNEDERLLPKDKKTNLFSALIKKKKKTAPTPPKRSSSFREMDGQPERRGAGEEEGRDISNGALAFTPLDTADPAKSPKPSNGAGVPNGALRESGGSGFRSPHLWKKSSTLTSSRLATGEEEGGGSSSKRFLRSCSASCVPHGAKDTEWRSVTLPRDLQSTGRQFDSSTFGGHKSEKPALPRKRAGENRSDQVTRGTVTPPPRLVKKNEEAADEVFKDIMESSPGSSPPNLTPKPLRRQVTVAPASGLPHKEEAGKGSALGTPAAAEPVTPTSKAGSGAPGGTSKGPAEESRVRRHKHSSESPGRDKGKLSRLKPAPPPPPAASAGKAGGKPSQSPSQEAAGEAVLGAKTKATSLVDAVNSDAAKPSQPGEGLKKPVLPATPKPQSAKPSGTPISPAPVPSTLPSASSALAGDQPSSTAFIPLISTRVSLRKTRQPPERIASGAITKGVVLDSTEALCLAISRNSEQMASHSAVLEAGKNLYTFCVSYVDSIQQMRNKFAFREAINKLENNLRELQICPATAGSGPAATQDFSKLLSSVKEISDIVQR", "assay": "SelectScreen kinase profiling, ABL1", "type": "biochemical", "settings": "read-out: Mean % inhibition at 10 μM, ABL1, 10 μM", "in_short": "(§1)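 Test compound was screened at a single 10 μM concentration through an outsourced kinase selectivity panel (SelectScreen). Percent inhibition of each kinase was determined by time-resolved FRET assay.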"}, "IGF1R": {"molecular_target": "IGF1R (Homo sapiens, UniProt P08069)", "sequence (P08069 31-1367)": "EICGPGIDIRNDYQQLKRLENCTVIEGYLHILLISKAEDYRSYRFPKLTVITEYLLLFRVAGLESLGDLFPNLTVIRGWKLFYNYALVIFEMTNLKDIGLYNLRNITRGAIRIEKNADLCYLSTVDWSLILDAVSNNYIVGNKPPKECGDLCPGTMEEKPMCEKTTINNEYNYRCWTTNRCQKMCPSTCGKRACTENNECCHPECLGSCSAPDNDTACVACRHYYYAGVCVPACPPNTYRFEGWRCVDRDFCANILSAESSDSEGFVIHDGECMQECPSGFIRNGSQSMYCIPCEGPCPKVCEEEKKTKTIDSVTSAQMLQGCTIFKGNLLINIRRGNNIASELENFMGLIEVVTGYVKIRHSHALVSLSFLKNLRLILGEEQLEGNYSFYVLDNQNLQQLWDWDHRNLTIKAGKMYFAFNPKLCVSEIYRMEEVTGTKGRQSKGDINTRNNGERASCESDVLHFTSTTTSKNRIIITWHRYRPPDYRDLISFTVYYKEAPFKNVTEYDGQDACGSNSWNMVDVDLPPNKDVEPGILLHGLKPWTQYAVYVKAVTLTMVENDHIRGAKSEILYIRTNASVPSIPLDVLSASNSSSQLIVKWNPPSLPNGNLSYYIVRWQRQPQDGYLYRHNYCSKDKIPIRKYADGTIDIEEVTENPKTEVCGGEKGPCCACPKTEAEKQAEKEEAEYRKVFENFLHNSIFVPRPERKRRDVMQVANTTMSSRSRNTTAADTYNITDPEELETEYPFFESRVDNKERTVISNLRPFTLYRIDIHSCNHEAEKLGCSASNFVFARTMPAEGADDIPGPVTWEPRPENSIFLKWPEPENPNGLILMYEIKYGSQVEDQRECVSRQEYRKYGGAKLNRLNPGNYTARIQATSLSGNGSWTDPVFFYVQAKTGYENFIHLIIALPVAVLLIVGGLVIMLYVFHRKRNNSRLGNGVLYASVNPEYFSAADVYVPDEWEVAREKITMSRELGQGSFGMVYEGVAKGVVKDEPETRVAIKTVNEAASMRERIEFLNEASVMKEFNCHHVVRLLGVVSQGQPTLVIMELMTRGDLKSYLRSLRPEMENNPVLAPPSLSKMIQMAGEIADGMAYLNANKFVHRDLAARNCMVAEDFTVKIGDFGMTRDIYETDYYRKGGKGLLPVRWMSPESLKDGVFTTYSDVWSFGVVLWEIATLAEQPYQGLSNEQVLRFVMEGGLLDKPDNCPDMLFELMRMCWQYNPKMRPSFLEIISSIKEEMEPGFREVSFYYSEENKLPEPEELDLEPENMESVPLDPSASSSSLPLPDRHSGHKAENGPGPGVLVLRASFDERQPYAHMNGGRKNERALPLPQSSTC", "assay": "SelectScreen kinase profiling, IGF1R", "type": "biochemical", "settings": "read-out: Mean % inhibition at 10 μM, IGF1R, 10 μM", "in_short": "as §1"}, "MST1R (RON)": {"molecular_target": "MST1R (RON) (Homo sapiens, UniProt Q04912)", "sequence (Q04912 25-1400)": "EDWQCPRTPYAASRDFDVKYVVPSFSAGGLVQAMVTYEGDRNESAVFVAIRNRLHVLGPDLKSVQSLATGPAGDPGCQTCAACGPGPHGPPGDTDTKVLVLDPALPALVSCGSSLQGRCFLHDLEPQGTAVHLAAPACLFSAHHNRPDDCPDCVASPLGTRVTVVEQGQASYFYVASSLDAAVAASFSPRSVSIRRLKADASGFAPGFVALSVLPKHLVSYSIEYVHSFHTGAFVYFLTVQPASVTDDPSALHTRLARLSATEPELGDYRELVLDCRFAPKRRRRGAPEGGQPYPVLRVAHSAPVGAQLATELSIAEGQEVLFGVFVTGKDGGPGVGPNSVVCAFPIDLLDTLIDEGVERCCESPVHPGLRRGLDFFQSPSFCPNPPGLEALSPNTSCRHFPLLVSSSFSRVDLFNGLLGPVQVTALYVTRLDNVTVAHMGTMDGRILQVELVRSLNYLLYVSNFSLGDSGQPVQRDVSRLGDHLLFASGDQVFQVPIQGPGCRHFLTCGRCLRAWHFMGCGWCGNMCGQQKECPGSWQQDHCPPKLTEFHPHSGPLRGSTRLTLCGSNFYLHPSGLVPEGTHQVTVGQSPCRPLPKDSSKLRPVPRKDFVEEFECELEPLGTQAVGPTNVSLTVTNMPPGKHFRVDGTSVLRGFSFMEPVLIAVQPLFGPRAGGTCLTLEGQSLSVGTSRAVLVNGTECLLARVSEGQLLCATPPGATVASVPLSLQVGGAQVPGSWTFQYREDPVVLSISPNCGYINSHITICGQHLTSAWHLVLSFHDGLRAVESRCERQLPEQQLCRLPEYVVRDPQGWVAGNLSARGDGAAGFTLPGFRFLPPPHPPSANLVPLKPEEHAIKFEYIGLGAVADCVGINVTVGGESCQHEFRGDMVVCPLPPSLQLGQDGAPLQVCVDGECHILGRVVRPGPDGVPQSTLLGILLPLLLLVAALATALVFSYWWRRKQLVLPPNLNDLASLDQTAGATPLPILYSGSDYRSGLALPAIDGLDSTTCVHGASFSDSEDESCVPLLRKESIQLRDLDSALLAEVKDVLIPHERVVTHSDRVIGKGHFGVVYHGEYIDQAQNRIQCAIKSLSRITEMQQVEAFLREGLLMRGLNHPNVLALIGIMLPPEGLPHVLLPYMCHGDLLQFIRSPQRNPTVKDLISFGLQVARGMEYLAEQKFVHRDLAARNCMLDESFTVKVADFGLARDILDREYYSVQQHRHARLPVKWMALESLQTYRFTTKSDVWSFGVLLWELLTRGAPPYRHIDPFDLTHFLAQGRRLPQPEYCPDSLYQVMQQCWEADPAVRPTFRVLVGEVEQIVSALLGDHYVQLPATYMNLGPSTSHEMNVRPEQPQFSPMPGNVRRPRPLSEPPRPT", "assay": "SelectScreen kinase profiling, MST1R", "type": "biochemical", "settings": "read-out: Mean % inhibition at 10 μM, MST1R (RON), 10 μM", "in_short": "as §1"}, "[1]": {"tested_on": "MCF-10A mammary epithelial cells", "assay": "Cytotoxicity assay", "type": "cell-based", "settings": "24 h, MTT"}, "[2]": {"tested_on": "MDA-MB-231/GFP tumor cells", "assay": "Breast cancer xenograft in athymic nude mice", "type": "in vivo", "settings": "10 mg/kg i.p., 3X/week, throughout the study", "in_short": "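Female athymic nude mice (5–6 weeks old) received 1 × 10^6 MDA-MB-231/GFP cells in RPMI-1640 into the mammary fat pad. At about 50 mm3 (day 10), mice were randomized, 5 per group. Test compound was dissolved as a DMSO stock, diluted in sterile PBS with 0.1% Tween 80, and given i.p. at 10 mg/kg three times weekly. Controls got the same vehicle volume. Body weight was monitored regularly.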"}, "ERBB2 (HER2)": {"molecular_target": "ERBB2 (HER2) (Homo sapiens, UniProt P04626)", "sequence (P04626 23-1255)": "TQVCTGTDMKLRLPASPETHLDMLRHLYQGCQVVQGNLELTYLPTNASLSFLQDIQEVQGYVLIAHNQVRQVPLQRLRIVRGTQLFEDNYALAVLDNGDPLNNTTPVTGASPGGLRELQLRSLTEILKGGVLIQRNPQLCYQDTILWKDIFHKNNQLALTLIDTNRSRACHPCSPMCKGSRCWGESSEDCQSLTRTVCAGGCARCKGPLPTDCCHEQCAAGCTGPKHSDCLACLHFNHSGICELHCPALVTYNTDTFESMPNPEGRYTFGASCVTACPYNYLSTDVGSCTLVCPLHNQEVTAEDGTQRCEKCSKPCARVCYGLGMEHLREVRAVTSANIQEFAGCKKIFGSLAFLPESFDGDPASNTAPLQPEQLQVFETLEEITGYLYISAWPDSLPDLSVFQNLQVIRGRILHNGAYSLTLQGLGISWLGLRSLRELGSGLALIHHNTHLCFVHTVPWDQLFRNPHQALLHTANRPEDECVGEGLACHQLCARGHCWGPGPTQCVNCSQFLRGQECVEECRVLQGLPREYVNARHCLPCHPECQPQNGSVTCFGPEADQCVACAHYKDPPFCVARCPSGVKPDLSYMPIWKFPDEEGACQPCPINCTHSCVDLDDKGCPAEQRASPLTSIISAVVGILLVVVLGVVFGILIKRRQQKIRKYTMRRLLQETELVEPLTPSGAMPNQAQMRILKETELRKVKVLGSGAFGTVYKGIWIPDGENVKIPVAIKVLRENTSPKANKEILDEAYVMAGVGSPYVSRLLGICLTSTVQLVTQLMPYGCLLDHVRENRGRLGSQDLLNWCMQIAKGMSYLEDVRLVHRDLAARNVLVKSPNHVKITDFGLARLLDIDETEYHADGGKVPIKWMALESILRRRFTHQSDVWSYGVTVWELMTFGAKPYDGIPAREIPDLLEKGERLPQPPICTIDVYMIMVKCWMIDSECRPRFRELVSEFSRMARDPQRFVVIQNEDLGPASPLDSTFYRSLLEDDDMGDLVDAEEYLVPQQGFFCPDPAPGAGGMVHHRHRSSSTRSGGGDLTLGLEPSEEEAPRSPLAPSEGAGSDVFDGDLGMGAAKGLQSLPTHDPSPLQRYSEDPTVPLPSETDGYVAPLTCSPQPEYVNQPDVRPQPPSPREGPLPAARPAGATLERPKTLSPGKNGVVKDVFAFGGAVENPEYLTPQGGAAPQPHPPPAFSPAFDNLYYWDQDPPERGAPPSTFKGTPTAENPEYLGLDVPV", "assay": "SelectScreen kinase profiling, HER2", "type": "biochemical", "settings": "read-out: Mean % inhibition at 10 μM, ERBB2 (HER2), 10 μM", "in_short": "as §1"}, "MDA-MB-231 cells": {"tested_on": "MDA-MB-231 cells", "assay": "Lactate dehydrogenase", "type": "cell-based", "settings": "MDA-MB-231, effective anticancer concentrations, 24 h", "in_short": "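MDA-MB-231 cells were seeded at 3 × 10^4 cells/well and allowed to attach, then exposed to test compound in medium with 5% FBS for 24 h at 37 °C, 5% CO2. Controls: Triton X-100 wells (maximum release) and […], in triplicate. Supernatant was incubated with NAD+/lactic acid/INT/diaphorase for 30 min at rt, and A490 was read. % cytotoxicity was calculated relative to spontaneous and maximum release.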"}, "[3]": {"tested_on": "c-Met phosphorylation in MDA-MB-231 cells", "assay": "Western blot of c-Met phosphorylation in cells", "type": "cell-based, human", "settings": "MDA-MB-231, Western blot, 72 h"}, "[4]": {"tested_on": "p-Akt, p-mTOR, p-FAK, paxillin, p-MAPK in MDA-MB-231 cells", "assay": "Western blot of c-Met downstream effectors in cells", "type": "cell-based, human", "settings": "MDA-MB-231, Western blot", "in_short": "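MDA-MB-231 cells were seeded at 5 × 10^5 per 100 mm dish, attached overnight, then treated with test compound or DMSO vehicle for 72 h in serum-reduced medium with 10 ng/ml HGF. Lysates (30 μg) were run on Tris/glycine/SDS gels and transferred to PVDF. Blots were blocked 2 h in 5% BSA/TBST, probed with primary antibodies overnight at 4 °C and HRP secondaries 1 h at rt, and detected by chemiluminescence.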"}, "[5]": {"tested_on": "p-c-Met in MDA-MB-231/GFP tumors", "assay": "Western blot of p-c-Met in excised xenograft tumors", "type": "in vivo, athymic nude mice", "settings": "10 mg/kg i.p., 3X/week, vs vehicle-treated control", "in_short": "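Xenografts were MDA-MB-231/GFP cells in the mammary fat pad of female athymic nude mice, 5 per group. Test compound (i.p., 10 mg/kg, 3×/week) or vehicle (DMSO stock diluted in PBS/0.1% Tween 80) was given. At termination, tumors were excised, snap-frozen, homogenized and lysed. Lysates were immunoblotted for p-c-Met: SDS gels, PVDF, 5% BSA/TBST block, primary antibodies overnight at 4 °C, HRP secondaries, chemiluminescence.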"}}}
{"smiles": "C/C1=C\\[C@H](OC(=O)Nc2cc(C(F)(F)F)cc(C(F)(F)F)c2)C[C@](C)(O)/C=C/[C@H](C(C)C)CC/C(C)=C/CC1", "note": "[Compound 20, 6-O-[(N-(3,5-bis-(trifluoromethyl)phenyl)carbamoyl)]-(1S,2E,4S,7E,11E)-2,7,11-cembratriene-4,6-diol]", "values": [{"measurement": "inhibition at 10 µM", "setting": "ABL1", "result": "30 to 35", "unit": "%"}, {"measurement": "inhibition at 10 µM", "setting": "IGF1R", "result": "30 to 35", "unit": "%"}, {"measurement": "inhibition at 10 µM", "setting": "MST1R (RON)", "result": "30 to 35", "unit": "%"}, {"measurement": "cellular death at effective doses", "setting": "[1]", "result": "didn’t induce a significant cellular death"}, {"measurement": "average body weight difference between treatment and vehicle groups", "setting": "[2]", "result": "non-significant"}, {"measurement": "inhibition at 10 µM", "setting": "ERBB2 (HER2)", "result": 23, "unit": "%"}, {"measurement": "LDH release (necrosis marker)", "setting": "MDA-MB-231 cells", "result": "minimal"}, {"measurement": "effect on p-Met (phosphorylated c-Met) level", "setting": "[3]", "result": "significant concentration-dependent downregulation"}, {"measurement": "levels of p-Akt, p-mTOR and p-FAK", "setting": "[4]", "result": "significant reductions"}, {"measurement": "paxillin phosphorylation", "setting": "[4]", "result": "phosphorylation reduction"}, {"measurement": "p-MAPK level", "setting": "[4]; compared to untreated cells", "result": "dose-dependent downregulation"}, {"measurement": "level of p-c-Met in excised tumors", "setting": "[5]", "result": "significant decrease"}]}
